Experimental findings from ChEMBL document CHEMBL1131094, “Classical/nonclassical hybrid cannabinoids: southern aliphatic chain-functionalized C-6beta methyl, ethyl, and propyl analogues” (J Med Chem, 1998) are described below.

One assay deals with Cannabinoid receptor 2 (Mus musculus, UniProt P47936). Put plainly: Binding affinity to Cannabinoid receptor 2 from mouse spleen was measured using [3H]CP-55940 as radioligand. Format: tissue-based. In a few lines: (§1)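 Filtration displacement assay: 40 µg membrane protein (rat forebrain synaptosomes for CB1, mouse spleen for CB2) incubated 1 h at 30 °C with 0.76 nM [3H]CP-55,940 and varied test concentrations. Nonspecific binding defined by 100 nM unlabeled CP-55,940. Specific binding normalized 0–100%, IC50 fitted with a four-variable equation (max 100, min 0), mean of ≥3 experiments in duplicate, then converted to Ki.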

The next assay has as its target Cannabinoid receptor 1 (Rattus norvegicus, UniProt P20272). Nature of the assay: Binding affinity to Cannabinoid receptor 1 from rat forebrain synaptosomal membranes was measured using [3H]CP-55940 as radioligand. In a few lines:
as §1

pKi: −log10 of the molar value.

Chain of Cannabinoid receptor 1 (P20272 whole entry): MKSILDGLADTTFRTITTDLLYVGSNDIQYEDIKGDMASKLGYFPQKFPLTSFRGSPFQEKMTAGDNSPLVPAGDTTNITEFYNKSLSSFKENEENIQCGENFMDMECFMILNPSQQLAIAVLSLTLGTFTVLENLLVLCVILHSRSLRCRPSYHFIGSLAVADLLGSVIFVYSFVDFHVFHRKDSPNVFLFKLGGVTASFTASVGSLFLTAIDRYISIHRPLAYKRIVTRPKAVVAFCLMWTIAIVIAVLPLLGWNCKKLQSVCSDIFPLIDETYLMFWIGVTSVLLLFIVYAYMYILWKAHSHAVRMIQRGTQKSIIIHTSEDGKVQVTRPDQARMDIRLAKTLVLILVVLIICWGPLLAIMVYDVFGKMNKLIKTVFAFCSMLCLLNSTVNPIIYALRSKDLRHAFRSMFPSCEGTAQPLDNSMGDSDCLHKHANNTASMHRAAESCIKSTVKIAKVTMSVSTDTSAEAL
Chain of Cannabinoid receptor 2 (P47936 whole entry): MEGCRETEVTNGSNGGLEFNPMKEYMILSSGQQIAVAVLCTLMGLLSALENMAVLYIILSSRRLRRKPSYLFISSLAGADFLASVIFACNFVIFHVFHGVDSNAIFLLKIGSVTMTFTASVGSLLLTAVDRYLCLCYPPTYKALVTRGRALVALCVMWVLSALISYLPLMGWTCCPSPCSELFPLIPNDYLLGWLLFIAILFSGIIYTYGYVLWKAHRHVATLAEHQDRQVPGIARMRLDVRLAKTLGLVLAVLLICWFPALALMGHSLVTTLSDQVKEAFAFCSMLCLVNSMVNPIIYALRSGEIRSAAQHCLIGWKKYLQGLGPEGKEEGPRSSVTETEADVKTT

Turning to `CCCCCCC(C)(C)c1cc(O)c2c(c1)O[C@@](C)(CCCI)[C@@H]1CC[C@@H](CO)C[C@@H]21`, the results for the pKi at Cannabinoid receptor 2 and on Cannabinoid receptor 1 were 8.37 and 8.66, respectively.

As for `CCCCCCC(C)(C)c1cc(O)c2c(c1)O[C@@](C)(CCO)[C@@H]1CC[C@@H](CO)C[C@@H]21`, the pKi (as a rule, the negative decadic logarithm of the Ki, by convention in mol/L) was 8.64 at Cannabinoid receptor 2 and 8.55 on Cannabinoid receptor 1.

On to `CCCCCCC(C)(C)c1cc(O)c2c(c1)O[C@@](C)(CCI)[C@@H]1CC[C@@H](CO)C[C@@H]21`, for which the results for the pKi at Cannabinoid receptor 2 and at Cannabinoid receptor 1 were 8.01 and 7.39, respectively.

In the case of `CCCCCCC(C)(C)c1cc(O)c2c(c1)O[C@@](C)(CC)[C@@H]1CC[C@@H](CO)C[C@@H]21`, the values for the pKi on Cannabinoid receptor 2 and at Cannabinoid receptor 1 were 7.67 and 7.95, respectively.

In the case of `CCCCCCC(C)(C)c1cc(O)c2c(c1)O[C@@](C)(CO)[C@@H]1CC[C@@H](CO)C[C@@H]21`, the pKi on Cannabinoid receptor 2 is 8.85; at Cannabinoid receptor 1, 8.72.

On to `CCCCCCC(C)(C)c1cc(O)c2c(c1)O[C@@](C)(CCCO)[C@@H]1CC[C@@H](CO)C[C@@H]21`, for which the pKi on Cannabinoid receptor 2 was 8.47; on Cannabinoid receptor 1 it was 8.66.

With `CCCCCCC(C)(C)c1cc(O)c2c(c1)O[C@@](C)(CCC)[C@@H]1CC[C@@H](CO)C[C@@H]21`, the figures for the pKi on Cannabinoid receptor 2 and at Cannabinoid receptor 1 were 7.41 and 7.84, respectively.

On to `CCCCCCC(C)(C)c1cc(O)c2c(c1)OC(C)(C)[C@@H]1CC[C@@H](CO)C[C@@H]21`, for which the pKi at Cannabinoid receptor 2 and at Cannabinoid receptor 1 was 8.64 throughout.
